These results are taken from PMC4243878 (British Journal of Clinical Pharmacology, 2014).

“And” between values parts separate entries of the source, which are not always exact repeats. Equal values may be shown once. Read-outs that look alike come from different tables or passages of the source.

Data set [1] is classed as in vivo, human. The conditions noted are these: Cohort 2, telaprevir 750 mg every 8 h + dolutegravir 50 mg once daily (n = 15). The method in brief:
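Cohort 2 took 750 mg oral telaprevir three times daily with 50 mg dolutegravir daily for 10 days, with moderate-fat meals. Plasma was acidified with phosphoric acid, and (S)-telaprevir was extracted by supported liquid extraction. Analysis was LC-MS/MS with TurboIonSpray, positive ion mode, calibrated 0.1–20 μg ml−1. Steady-state parameters came from noncompartmental analysis and were compared with label data without formal statistics.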

The conditions of data set [2]: cited from earlier work.
Data set [3] is classed as in vivo, human. As to conditions: Cohort 1, boceprevir 800 mg every 8 h + dolutegravir 50 mg once daily (n = 15); geometric mean (%CVb). The method in brief:
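Cohort 1 took 800 mg oral boceprevir three times daily with 50 mg dolutegravir daily for 10 days, with moderate-fat meals. Plasma was acidified with phosphoric acid, and the stereoisomers were extracted by solid-phase extraction. Analysis was LC-MS/MS with heated nebulizer, positive ion mode, calibrated 0.0052–5.2 and 0.0048–4.8 μg ml−1. Parameters came from noncompartmental steady-state analysis, reported as geometric means (%CVb) and median Tmax, and were compared with label values without statistics.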

The conditions of data set [4]: cited from earlier work. The source holds these as a separate data set.
Data set [5] is classed as in vivo, human. As to conditions: for Cmin / AUC / Cmax / concentration at 24 h / half-life: geometric mean (95% CI); for AUC / Cmax / concentration at 24 h / half-life: both, human, plasma, oral; for AUC: AUC0–τ; for concentration at 24 h: Cτ. The gist of the method: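 Healthy adults took 50 mg oral dolutegravir once daily with a morning moderate-fat meal, alone for 5 days. They then continued for 10 days with boceprevir 800 mg or telaprevir 750 mg three times daily, with no washout. Plasma was assayed by validated LC-MS/MS. Noncompartmental parameters used actual sampling times, with Cτ taken at 24 h postdose. Log-transformed AUC0–τ, Cmax and Cτ were analysed by mixed-model ANOVA (subject random, treatment fixed). Results were given as GLS mean ratios with 95% CI versus dolutegravir alone.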

For data set [6] the following is noted: previous dolutegravir clinical studies; cited from earlier work.
The nature of data set [7]: Safety: adverse events in healthy adult subjects. It is filed as in vivo, human. The conditions noted are these: dolutegravir n = 32, combinations n = 16 each. The method in brief: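 Healthy adults aged 18–65 were randomised into two cohorts of 16. Period 1: 50 mg dolutegravir once daily for 5 days. Period 2, with no washout: Cohort 1 added boceprevir 800 mg three times daily, Cohort 2 added telaprevir 750 mg three times daily, both for 10 days. Doses were given with moderate-fat meals (30% fat, 600 calories). Adverse events were recorded and graded for intensity and drug relatedness.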

[8] abbreviates: Telaprevir alone, historical, ref Telaprevir package insert, 2013.
The mark [9] stands for this setting: Boceprevir alone, historical, ref Boceprevir package insert, 2013.
Where [10] appears, read: Cohort 1, dolutegravir 50 mg once daily + boceprevir 800 mg every 8 h, Period 2 (n = 13).
The mark [11] stands for this setting: Cohort 1, dolutegravir + boceprevir vs. dolutegravir.
Where [12] appears, read: Cohort 2, dolutegravir 50 mg once daily + telaprevir 750 mg every 8 h, Period 2 (n = 15).
[13] abbreviates: Cohort 2, dolutegravir + telaprevir vs. dolutegravir.
The mark [14] stands for this setting: 50 mg, Cohort 1, dolutegravir 50 mg once daily alone, Period 1 (n = 16).
Setting [15] is: 50 mg, Cohort 2, dolutegravir 50 mg once daily alone, Period 1 (n = 16).
Where [16] appears, read: coadministration with telaprevir vs dolutegravir alone.

The term Cmax denotes the maximum level reached in the sampled fluid or tissue. A word on the half-life: it is how long it takes for the measured level to halve. Consider `CCC[C@H](NC(=O)[C@@H]1[C@H]2CCC[C@H]2CN1C(=O)[C@@H](NC(=O)[C@@H](NC(=O)c1cnccn1)C1CCCCC1)C(C)(C)C)C(=O)C(=O)NC1CC1` [Telaprevir, telaprevir], for which, in data set [1] (geometric mean (%CVb)), the Cmin is 1.72 (25) μg ml^−1 and the Cτ is given as 1.75 (26) μg ml^−1. The Tmax in data set [1] (median (range)) is given as 3.00 (2.0, 4.0) h. Also, in data set [2] (setting [8]), the “AUC0–τ” value is 22.3 µg·h/mL, the maximum concentration (Cmax) was 3.51 µg/mL and the Cmin was 2.03 µg/mL. The half-life in data set [2] was 9 to 10 h.

As for `CC(C)(C)NC(=O)N[C@H](C(=O)N1C[C@H]2[C@@H]([C@H]1C(=O)NC(CC1CCC1)C(=O)C(N)=O)C2(C)C)C(C)(C)C` (stereo partly shown) [Boceprevir, boceprevir], in data set [3], the Cmin is 0.07 (23) μg ml^−1 and the Cτ is recorded as 0.08 (35) μg ml^−1. In data set [4] (setting [9]), the “AUC0–τ” value is 5.408 µg·h/mL, the highest concentration (Cmax) was 1.723 µg/mL and the Cmin was 0.08 µg/mL. In addition, in data set [4], the half-life was 3 to 4 h.

As a reminder, the AUC is concentration integrated over time. `C[C@@H]1CCO[C@H]2Cn3cc(C(=O)NCc4ccc(F)cc4F)c(=O)c(O)c3C(=O)N12` [Dolutegravir]: in data set [5] (setting [10]), the Cmin is recorded as 1.36 (1.10, 1.68) μg ml^−1; the area under the curve (AUC) worked out at 65300 ng·h/mL; the maximum concentration (Cmax) is 4820 ng/mL; the concentration at 24 h was 1400 ng/mL. For the same compound, the Cmin in data set [5] (Cohort 1, dolutegravir 50 mg once daily alone, Period 1 (n = 16)) is 1.00 (0.79, 1.25) μg ml^−1. Further, in data set [5] (setting [11]), the “AUC0–τ GLS mean ratio (95% CI)” value is recorded as 1.07 (0.924, 1.234); the “Cmax GLS mean ratio (95% CI)” value was 1.05 (0.941, 1.176); the “Cmin GLS mean ratio (95% CI)” value is on record as 1.36 (1.106, 1.684); the “Cτ GLS mean ratio (95% CI)” value is on record as 1.08 (0.878, 1.329). For the same compound, the “t1/2 GLS mean ratio (95% CI)” value in data set [5] (setting [11]) is given as 1.05 (0.940, 1.166). In data set [5] (setting [12]), the Cmin was 2.03 (1.73, 2.38) μg ml^−1; the AUC was determined as 84200 ng·h/mL; the Cmax is 5810 ng/mL; the concentration at 24 h stood at 2090 ng/mL. The Cmin in data set [5] (Cohort 2, dolutegravir 50 mg once daily alone, Period 1 (n = 16)) is listed as 1.18 (0.96, 1.46) μg ml^−1. Also, in data set [5] (setting [13]), the “AUC0–τ GLS mean ratio (95% CI)” value is given as 1.25 (1.183, 1.327); the “Cmax GLS mean ratio (95% CI)” value is on record as 1.19 (1.096, 1.282); the “Cmin GLS mean ratio (95% CI)” value is given as 1.76 (1.570, 1.963); the “Cτ GLS mean ratio (95% CI)” value is given as 1.37 (1.274, 1.468). Also, the “t1/2 GLS mean ratio (95% CI)” value in data set [5] (setting [13]) was 1.18 (1.061, 1.305). In data set [5] (setting [14]), this compound gave an area under the curve (AUC) of 61500 ng·h/mL, a Cmax of 4620 ng/mL and a concentration at 24 h of 1310 ng/mL. Further, in data set [5] (setting [15]), the area under the curve (AUC) was determined as 68900 ng·h/mL, the concentration peaked (Cmax) at 4990 ng/mL and the concentration at 24 h worked out at 1590 ng/mL. This compound had a half-life in data set [5] (50 mg, t1/2, Cohort 1, dolutegravir 50 mg once daily alone, Period 1 (n = 16)) of 792 min. The same compound showed a half-life in data set [5] (50 mg, t1/2, Cohort 2, dolutegravir 50 mg once daily alone, Period 1 (n = 16)) of 870 min. Further, in data set [5] (t1/2, Cohort 1, dolutegravir 50 mg once daily + boceprevir 800 mg every 8 h, Period 2 (n = 13)), the half-life is 828 min. The half-life in data set [5] (t1/2, Cohort 2, dolutegravir 50 mg once daily + telaprevir 750 mg every 8 h, Period 2 (n = 14)) was 1000 min. Further, in data set [5] (coadministration with boceprevir vs dolutegravir alone), the “change (increase) in dolutegravir Cτ” value is 8% and < 10%. In data set [5] (setting [16]), the “increase in dolutegravir AUC0–τ” value came to 25%, the “increase in dolutegravir Cmax” value came out at 19% and the “increase in dolutegravir Cτ” value was 37%. For the same compound, in data set [5] (with boceprevir), the “change in dolutegravir exposure” value worked out at 7%. Further, in data set [5] (with telaprevir), the “change in dolutegravir exposure” value was 25%. The “Elevated alanine aminotransferase, frequency” value in data set [6] is <1–2 % of subjects. Moreover, in data set [7], the “All adverse events: Abdominal pain” value is reported as 0 n (%), the “All adverse events: Anal haemorrhage” value is on record as 0 n (%), the “All adverse events: Anorectal discomfort” value is 0 n (%) and the “All adverse events: Any adverse event” value is 4 (13) n (%). Further, in data set [7], the “All adverse events: Dysgeusia” value is listed as 0 n (%), the “All adverse events: Haemorrhoids” value is on record as 0 n (%), the “All adverse events: Headache” value is given as 2 (6) n (%) and the “All adverse events: Maculopapular rash” value was 1 (3) n (%). In addition, in data set [7], the “Drug-related adverse events: Abdominal pain” value was 0 n (%), the “Drug-related adverse events: Any adverse event” value is on record as 2 (6) n (%), the “Drug-related adverse events: Dysgeusia” value was 0 n (%) and the “Drug-related adverse events: Headache” value is given as 1 (3) n (%). Moreover, in data set [7], the “Drug-related adverse events: Maculopapular rash” value was 1 (3) n (%) and the “Subjects withdrawn because of AEs” value is recorded as 0 n (%).
